Source: ChEMBL document CHEMBL2177069, “Novel peptidomimetic compounds containing redox active chalcogens and quinones as potential anticancer agents” (Eur J Med Chem, 2012)
Calls of active or inactive are those of the source. The calls are words filed in the database; no cut-off is given here.

Tests used:
OVCAR-4 = assay: Cytotoxicity against human OVCAR4 cells; type: functional
OVCAR-3 = assay: Cytotoxicity against human OVCAR3 cells; type: functional
Hs-578T = assay: Cytotoxicity against human Hs578T cells; type: functional
Saccharomyces cerevisiae [1] = assay: Growth inhibition of SOD1-deficient Saccharomyces cerevisiae YJR104C mutant at 20 ug/disc after 24 to 48 hrs by agar diffusion assay; type: functional; details: read-out: DIZ
Method in brief: (§1)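 S. cerevisiae deletion mutants or wild type grown on YPD, seeded into liquid agar medium at an optical density of 0.1. 6 mm paper discs soaked with methanolic compound solution were placed on the plates and incubated at 30 °C. Growth was checked after 1 and 2 days, and the inhibition zone diameter was recorded in mm.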

K562 = assay: Cytotoxicity against human K562 cells; type: functional
SK-OV-3 = assay: Cytotoxicity against human SKOV3 cells; type: functional
A-431 = assay: Cytotoxicity against human A431 cells after 24 hrs by MTT assay; type: functional, cell-based; details: A-431, 24 h
Method in brief: (§2)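 MTT assay. Cells were seeded at 50,000 cells/mL in medium with 10% fetal calf serum and grown for two days at 37 °C, 10% CO2. Serial dilutions of compound were then added for 24 h. MTT was added (final 0.5 mg/mL) for 2 h, and the formazan was pelleted, washed, dissolved in isopropanol with 0.4% HCl and read at 590 nm. IC50 is the concentration giving 50% of untreated-control absorbance, taken from dose-response curves; mean of two parallel experiments.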

BT-549 = assay: Cytotoxicity against human BT549 cells; type: functional
UO-31 = assay: Cytotoxicity against human UO31 cells; type: functional
Saccharomyces cerevisiae [2] = assay: Growth inhibition of UFD2-deficient Saccharomyces cerevisiae YDL190C mutant at 20 ug/disc after 24 to 48 hrs by agar diffusion assay; type: functional; details: read-out: DIZ; method in brief: as §1
A549 = assay: Cytotoxicity against human A549 cells; type: functional
Malme-3M = assay: Cytotoxicity against human MALME-3M cells; type: functional
PtK2 [3] = assay: Induction of oxidative stress in potoroo PtK2 cells assessed as reduction in cell adhesion after 24 hrs by immunofluorescence microscopic analysis; type: functional, cell-based; details: Potorous tridactylus
Method in brief: (§3)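 PtK2 cells were grown on coverslips and treated once semi-confluent, for 24 h. Cells were fixed with 3.7% paraformaldehyde followed by 0.1% Triton X-100, or with cold methanol/acetone 50:50. Primary and secondary antibodies were applied for 45 min each: anti-GRP94 for ER, anti-α-tubulin. Actin was stained with phalloidin and nuclei with DAPI. Imaging was by fluorescence microscopy with a CCD camera.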

SF-268 = assay: Cytotoxicity against human SF268 cells; type: functional
HUVEC = assay: Cytotoxicity against human HUVEC cells after 24 hrs by MTT assay; type: cell-based; method in brief: as §2
PtK2 [4] = assay: Induction of oxidative stress in potoroo PtK2 cells assessed as change in microtubular network after 24 hrs by immunofluorescence microscopic analysis; type: functional, cell-based; details: Potorous tridactylus; method in brief: as §3
MOLT-4 = assay: Cytotoxicity against human MOLT4 cells; type: functional
PtK2 [5] = assay: Induction of oxidative stress in potoroo PtK2 cells assessed as hole in the endoplasmic reticulum after 24 hrs by immunofluorescence microscopic analysis; type: functional, cell-based; details: Potorous tridactylus; method in brief: as §3
NCI-H226 = assay: Cytotoxicity against human NCI-H226 cells; type: functional
SF-539 = assay: Cytotoxicity against human SF539 cells; type: functional
RXF 393 = assay: Cytotoxicity against human RXF393 cells; type: functional
Saccharomyces cerevisiae [6] = assay: Growth inhibition of COX17-deficient Saccharomyces cerevisiae YLL009C mutant at 20 ug/disc after 24 to 48 hrs by agar diffusion assay; type: functional; details: read-out: DIZ; method in brief: as §1
UACC-257 = assay: Cytotoxicity against human UACC257 cells; type: functional
Saccharomyces cerevisiae [7] = assay: Growth inhibition of SOD2-deficient Saccharomyces cerevisiae YHR008C mutant at 20 ug/disc 24 to 48 hrs by agar diffusion assay; type: functional; details: read-out: DIZ; method in brief: as §1
CAKI-1 = assay: Cytotoxicity against human Caki1 cells; type: functional
KM12 = assay: Cytotoxicity against human KM12 cells; type: functional
Saccharomyces cerevisiae [8] = assay: Growth inhibition of WSC4-deficient Saccharomyces cerevisiae YHL028W mutant at 20 ug/disc 24 to 48 hrs by agar diffusion assay; type: functional; details: read-out: DIZ; method in brief: as §1
HOP-92 = assay: Cytotoxicity against human HOP92 cells; type: functional
PC-3 = assay: Cytotoxicity against human PC3 cells; type: functional
HCC 2998 = assay: Cytotoxicity against human HCC2998 cells; type: functional
Saccharomyces cerevisiae [9] = assay: Growth inhibition of POS5-deficient Saccharomyces cerevisiae YPL188W mutant at 20 ug/disc after 24 to 48 hrs by agar diffusion assay; type: functional; details: read-out: DIZ; method in brief: as §1
NCI-H522 = assay: Cytotoxicity against human NCI-H522 cells; type: functional
ACHN = assay: Cytotoxicity against human ACHN cells; type: functional
Saccharomyces cerevisiae [10] = assay: Growth inhibition of RCK1-deficient Saccharomyces cerevisiae YGL158W mutant at 20 ug/disc after 24 to 48 hrs by agar diffusion assay; type: functional; details: read-out: DIZ; method in brief: as §1
NCI-H460 = assay: Cytotoxicity against human NCI-H460 cells; type: functional
OVCAR-8 = assay: Cytotoxicity against human OVCAR8 cells; type: functional
PtK2 [11] = assay: Induction of oxidative stress in potoroo PtK2 cells assessed as change in cell morphology after 24 hrs by immunofluorescence microscopic analysis; type: functional, cell-based; details: Potorous tridactylus; method in brief: as §3
MCF7 = assay: Cytotoxicity against human MCF7 cells; type: functional
PtK2 [12] = assay: Induction of oxidative stress in potoroo PtK2 cells assessed as reduction in actin stress fibres after 24 hrs by immunofluorescence microscopic analysis; type: functional, cell-based; details: Potorous tridactylus; method in brief: as §3

Compound: CC1=C(SCCC(=O)OC(C[Se]C2=C(C)C(=O)c3ccccc3C2=O)C(=O)NCCCCCC(=O)OCc2ccccc2)C(=O)c2ccccc2C1=O (centres undefined)
- GI50 (OVCAR-4): 12.3 µM
- LC50 (OVCAR-4): 51.3 µM
- TGI (OVCAR-4; read-out: pTGI (converted)): 25.1 µM
- GI50 (OVCAR-3): 5.01 µM
- LC50 (OVCAR-3): 42.7 µM
- TGI (OVCAR-3; read-out: pTGI (converted)): 18.2 µM
- GI50 (Hs-578T): 7.59 µM
- LC50 (Hs-578T): > 100 µM
- TGI (Hs-578T; read-out: pTGI (converted)): > 100 µM
- zone of inhibition at 20 µg/disc (Saccharomyces cerevisiae [1]): 16 mm
- GI50 (K562): 3.02 µM
- LC50 (K562): > 100 µM
- TGI (K562; read-out: pTGI): > 100 µM
- GI50 (SK-OV-3): 7.08 µM
- LC50 (SK-OV-3): 44.7 µM
- TGI (SK-OV-3; read-out: pTGI (converted)): 19.5 µM
- IC50 (A-431): 6 µM
- GI50 (BT-549): 3.8 µM
- LC50 (BT-549): 36.3 µM
- TGI (BT-549; read-out: pTGI (converted)): 12.9 µM
- GI50 (UO-31): 2.51 µM
- LC50 (UO-31): 50.1 µM
- TGI (UO-31; read-out: pTGI (converted)): 15.1 µM
- zone of inhibition at 20 µg/disc (Saccharomyces cerevisiae [2]): 0 mm
- GI50 (A549): 3.98 µM
- LC50 (A549): > 100 µM
- TGI (A549; read-out: pTGI (converted)): 11.5 µM
- GI50 (Malme-3M): 2.09 µM
- LC50 (Malme-3M): 56.2 µM
- TGI (Malme-3M; read-out: pTGI (converted)): 6.92 µM
- Activity (PtK2 [3]): Active
- GI50 (SF-268): 7.41 µM
- LC50 (SF-268): 44.7 µM
- TGI (SF-268; read-out: pTGI (converted)): 20 µM
- IC50 (HUVEC): 7 µM
- Activity (PtK2 [4]): inactive
- GI50 (MOLT-4): 4.07 µM
- LC50 (MOLT-4): > 100 µM
- TGI (MOLT-4; read-out: pTGI (converted)): > 100 µM
- Activity (PtK2 [5]): Active
- GI50 (NCI-H226): 19.5 µM
- CC50 (NCI-H226; read-out: pLC50 (the source's name) (converted)): > 100 µM
- TGI (NCI-H226; read-out: pTGI (converted)): 51.3 µM
- GI50 (SF-539): 4.47 µM
- LC50 (SF-539): 43.7 µM
- TGI (SF-539; read-out: pTGI (converted)): 15.5 µM
- GI50 (RXF 393): 14.8 µM
- LC50 (RXF 393): 53.7 µM
- TGI (RXF 393; read-out: pTGI (converted)): 28.2 µM
- zone of inhibition at 20 µg/disc (Saccharomyces cerevisiae [6]): 11 mm
- GI50 (UACC-257): 3.47 µM
- LC50 (UACC-257): 34.7 µM
- TGI (UACC-257; read-out: pTGI (converted)): 10 µM
- zone of inhibition at 20 µg/disc (Saccharomyces cerevisiae [7]): 15 mm
- GI50 (CAKI-1): 6.92 µM
- LC50 (CAKI-1): 51.3 µM
- TGI (CAKI-1; read-out: pTGI (converted)): 21.4 µM
- GI50 (KM12): 1.41 µM
- LC50 (KM12): 13.8 µM
- TGI (KM12; read-out: pTGI (converted)): 4.07 µM
- zone of inhibition at 20 µg/disc (Saccharomyces cerevisiae [8]): 16 mm
- GI50 (HOP-92): 2.69 µM
- LC50 (50% lethal concentration) (HOP-92): 30.9 µM
- TGI (HOP-92; read-out: pTGI (converted)): 7.94 µM
- GI50 (PC-3): 2.57 µM
- LC50 (PC-3): 55 µM
- TGI (PC-3; read-out: pTGI (converted)): 9.12 µM
- GI50 (HCC 2998): 6.46 µM
- LC50 (HCC 2998): 46.8 µM
- TGI (HCC 2998; read-out: pTGI (converted)): 18.6 µM
- zone of inhibition at 20 µg/disc (Saccharomyces cerevisiae [9]): 10 mm
- GI50 (NCI-H522): 3.98 µM
- LC50 (NCI-H522): 44.7 µM
- TGI (NCI-H522; read-out: pTGI (converted)): 15.1 µM
- GI50 (ACHN): 12 µM
- LC50 (ACHN): 63.1 µM
- TGI (ACHN; read-out: pTGI (converted)): 27.5 µM
- zone of inhibition at 20 µg/disc (Saccharomyces cerevisiae [10]): 10 mm
- GI50 (NCI-H460): 1.91 µM
- LC50 (NCI-H460): 14.1 µM
- TGI (NCI-H460; read-out: pTGI (converted)): 4.57 µM
- GI50 (OVCAR-8): 4.17 µM
- LC50 (OVCAR-8): 50.1 µM
- TGI (OVCAR-8; read-out: pTGI (converted)): 15.1 µM
- Activity (PtK2 [11]): Active
- GI50 (MCF7): 4.79 µM
- LC50 (MCF7): > 100 µM
- TGI (MCF7; read-out: pTGI (converted)): 29.5 µM
- Activity (PtK2 [12]): Active
